Assay outcomes deposited in PubChem by several laboratories.
HTR2A ag = agonists of mouse serotonin 5-HT2A receptor (HTR2A); CHO-K1 mHTR2A beta-arrestin complementation, luminescence; percent of 30 µM serotonin response; activation, % at 7.6 µM; actives 0.66% (n = 360,000); AID 624169;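 active = activation above a run cutoff, the mean activation of all tested compounds plus 3 SD, cut at about 14% in these data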
MC4R barr agon = human MC4R agonism via beta-arrestin | U2OS MC4R beta-arrestin complementation, luminescence; percent of melanotan II response, DMSO zero | activation, % at 8.9 µM | actives 0.98% (n = 360,000) | AID 540308;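 active = activation above a per-plate cutoff, the mean activation of sample wells on that plate plus 3 SD, cut at about 8% in these data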
TAAR1 ag = agonists of human TAAR1. activation, % at 3 µM. actives 0.99% (n = 360,000). CHO RD-HGA16 TAAR1, Fluo-8 calcium fluorescence; vehicle wells 0%, saturating PEA agonist 100%. AID 624467. Q96RJ0;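 active = activation above the mean activation of all test compounds in the run plus 3 SD, cut at about 38% in these data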
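System: CHO RD-HGA16 cells carrying human TAAR1 plus Gα16; Incubation: 17-24 h seeding, 75 min 37 °C dye, 30 min RT; Measured by: Fluo-8 fluorescence, 5 s baseline then 140 s kinetic read; Control set: DMSO and PEA EC100; Replication: single well for each compound.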
TAAR1 antag = human TAAR1 antagonism; Q96RJ0; CHO RD-HGA16 TAAR1, Fluo-8 calcium fluorescence, antagonist; inhibition, % at 3 µM; actives 1.5% (n = 360,000); AID 624466;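 active = inhibition above a per-plate cutoff, the mean inhibition of test compounds on that plate plus 3 SD, cut at about 49% in these data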
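Test system – hTAAR1-expressing CHO RD-HGA16 cells, Gα16-coupled · Also added – β-PEA at EC80 concentration, post-compound challenge · Compound – 3 µM, single point · Incubation – dye loading 75 min at 37 °C, then 30 min room temperature · Measured by – Fluo-8 intracellular calcium dye fluorescence, real-time kinetic reads · Benchmarks – vehicle and agonist controls · Replicates – singlicate, one well per test compound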
B2AR ag = activates human beta-2 adrenergic receptor causing internalization; P07550; Am2.2-beta2AR cells, FAP receptor internalization, flow cytometry; response, % (no concentration beside the values); actives 0.43% (n = 340,000);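 active = response above a set limit, near 3 SD of response in nonfluorescent compounds, cut at about 42% in these data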
Target sequence (P07550 whole entry, looked up): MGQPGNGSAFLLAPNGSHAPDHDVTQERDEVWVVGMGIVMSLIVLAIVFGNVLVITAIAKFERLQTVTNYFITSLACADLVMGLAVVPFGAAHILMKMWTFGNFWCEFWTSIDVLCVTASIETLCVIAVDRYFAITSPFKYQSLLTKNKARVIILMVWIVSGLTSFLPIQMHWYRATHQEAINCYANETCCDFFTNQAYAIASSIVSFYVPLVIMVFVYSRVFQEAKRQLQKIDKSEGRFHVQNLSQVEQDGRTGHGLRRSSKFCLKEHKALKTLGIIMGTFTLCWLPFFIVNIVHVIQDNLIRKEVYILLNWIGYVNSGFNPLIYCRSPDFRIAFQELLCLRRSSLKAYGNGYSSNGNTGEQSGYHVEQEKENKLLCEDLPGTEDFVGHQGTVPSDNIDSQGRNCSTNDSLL
MC4R antag cAMP = human MC4R antagonism in cAMP assay | MC4R-expressing cells, MTII-stimulated cAMP, LANCE TR-FRET | inhibition, % at 6.5 µM | actives 0.48% (n = 360,000);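 active = inhibition above its plate's cutoff, the mean of tested wells on that plate plus 3 SD, cut at about 29% in these data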
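System: U2OS-MC4R stable cell line; Technique: Eu-cAMP/anti-cAMP TR-FRET, emission 671 nm; Repeats: single well per compound; Also added: Melanotan II; Dosing: one concentration, 6.5 µM nominal; Schedule: 30-min compound, 1-h challenge, 1-h detection, room temperature.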
A number is an active result; . = inactive; / = no result given. Only some compounds are listed: those with a hit (about 4.3% of all), similar ones and a draw of the others.

SMILES | HTR2A ag | MC4R barr agon | TAAR1 ag | TAAR1 antag | B2AR ag | MC4R antag cAMP
CC(C)Oc1ccc(CNC(=O)CC(c2ccccc2)c2cc(Cl)ccc2O)cc1 (configuration not stated) | . | 9.3 | . | . | . | .
CC(C)(C)CC(C)(C)N=C1Nc2ccccc2NC12C[C@H]1CCC(=O)N3CC[C@@H](C2)[C@@H]13 (some centres not stated) | . | . | . | . | . | .
COC(=O)[C@@]12C[C@@H](CC(=O)NCc3cccc(C(F)(F)F)c3)C(=O)N(CCc3ccc(OC)c(OC)c3)C1=CCC(C)(C)C2 | . | / | . | 58 | / | /
CN1OC[C@@H]2CN[C@H](c3ccc(N4CCCCC4)cc3)C[C@@H]21 | / | / | . | . | / | /
COc1ccc(OC)c(CN2C(=O)c3ccccc3C2c2nnnn2Cc2ccccc2)c1 (configuration not stated) | . | / | . | . | / | /
CC1(C(=O)NCc2ccccc2Br)CCN1Cc1ccc2ccccc2c1 (configuration not stated) | . | . | . | . | / | .
CCS(=O)(=O)N1CCC(C(=O)Oc2ccc(C)c(C)c2)CC1 | . | . | . | . | . | .
COc1ccc(/C=C/C(=O)OCC(=O)c2ccc3c(c2)NC(=O)CO3)cc1 | . | 13.0 | . | . | . | .
CC(C)(C)c1ccc(C(=O)N2CCNCC2)cc1 | . | . | . | . | . | .
Clc1ccc(Cc2ccc(SCc3ccccc3)nn2)c(Cl)c1 | . | . | . | 50 | . | .
COCCNC(=O)C(c1cccnc1)N(Cc1ccccc1)C(=O)Cn1nnc2ccccc21 (configuration not stated) | . | . | . | . | . | .
OC(c1ccc(F)cc1)c1nc(-c2cc3ccccc3o2)cs1 (configuration not stated) | . | . | 45.2 | 75.2 | / | .
CS(=O)(=O)N1CCN(C(=O)c2cc(-c3cccnc3)nc3ccc(Cl)cc23)CC1 | . | . | . | . | . | .
CCN(CC)S(=O)(=O)c1cc(NC(=O)Cn2ncc(Cl)c(Cl)c2=O)ccc1C | . | . | . | . | 46 | .
COc1ccc2[nH]c(=O)c(CN(Cc3cccs3)S(=O)(=O)c3cccc4nsnc34)cc2c1 | . | . | . | 52.8 | . | .
Clc1ccc(Oc2nc3c(Cl)cccc3s2)cc1Cl | . | . | . | . | . | .
COc1ccccc1N1CCN(C(=O)CCc2nnc3ccc(N4CCCC4)nn23)CC1 | . | . | . | . | . | .
O=C(CCCCCn1c(=S)[nH]c2cc3c(cc2c1=O)OCO3)N1CCN(c2ccccc2)CC1 | . | . | . | . | . | .
Cc1nn(-c2ccccc2)c(C)c1NC(=O)COC(=O)c1ccccc1 | . | . | . | . | . | .
Cc1ccc(C(O)c2ncc(-c3ccccc3Cl)[nH]2)cc1 (configuration not stated) | . | . | . | . | / | .
O=C(N/N=C\c1cn(-c2ccccc2)nc1-c1ccccc1)c1ccc(Br)o1 | . | . | . | 53.8 | . | .
COc1ccc(C(=Cc2ccccc2[N+](=O)[O-])C(=O)O)cc1 | . | . | . | . | . | .
COC(=O)c1cc(NC(=O)c2ccc(-c3ccccc3)cc2)ccc1Cl | . | 9.3 | . | . | . | .
CC(=O)NCCNC(=O)c1ccc(Cn2c(=O)[nH]c3ccsc3c2=O)cc1 | . | . | . | . | . | .
Cc1ccc(N/C=C/C(=O)c2cccs2)cc1C | . | . | . | . | . | .
SMILES | HTR2A ag | MC4R barr agon | TAAR1 ag | TAAR1 antag | B2AR ag | MC4R antag cAMP
COC(=O)C1=CN(c2ccc3c(c2)OCO3)C(N)=C(C#N)C1c1ccc(-c2ccccc2)cc1 (configuration not stated) | . | / | . | . | / | /
CSCCC(NS(=O)(=O)c1ccc2c(c1)OCCO2)C(=O)NCCc1ccccn1 (configuration not stated) | . | . | . | . | . | .
O=C(Nc1ccc2c(c1)OCCO2)C(=O)c1c[nH]c2ccccc12 | . | . | . | 53.8 | . | .
O=C(O)c1ccc(NC2=C(Cl)C(=O)c3ccccc3C2=O)cc1 | . | . | . | . | 96 | .
O=C(Nc1ccccc1O)c1ccc2c(c1)C(=O)N(Cc1ccco1)C2=O | . | . | . | 51.2 | . | .
COC(=O)[C@H]1CN(C(=O)c2ccccc2)C(=O)N1 | . | . | . | . | . | .
COc1ccc(C(=O)NNC(=S)NC(=O)/C=C/c2cccs2)cc1 | . | . | . | . | . | .
Cc1nc2cc(NC(=O)c3ccc(S(=O)(=O)N(C)c4ccccc4)cc3)ccc2o1 | . | . | . | 51 | . | .
CC(=O)Oc1ccc(/C=N/NC(=O)c2ccc(N(C)S(=O)(=O)c3ccccc3)cc2)cc1 | . | . | . | 55 | . | .
CN1C=CC(=C[N+](=O)[O-])N(C)C1=O | . | / | . | . | / | /
O=C(c1ccco1)N1CCN(C(=O)c2ccco2)CC1 | . | / | . | . | / | /
O=C(CCl)N(c1ccc(Cl)cc1)c1c[nH]c2ccccc12 | . | . | 39 | . | 69 | .
Cc1ccc(S(=O)(=O)N2CCOC2CNC(=O)C(=O)NCCCc2ccccc2)cc1 (configuration not stated) | . | . | . | . | . | .
O=C(CCl)N(c1ccccc1)c1c[nH]c2ccccc12 | . | 19 | . | . | . | .
Cc1ccc(NC(=O)COC(=O)c2cccc3c2C(=O)c2ccccc2C3=O)c(C)c1 | . | . | . | . | . | .
Cc1ccc(C(=O)O)cc1-c1ccc(/C=C2\SC(=O)N(CC(=O)Nc3ccccc3)C2=O)o1 | . | . | . | . | . | 32
Cc1csc2c(=O)[nH]cnc12 | . | . | . | . | . | .
COc1cc(=O)oc(C=O)c1C | / | / | . | . | / | /
CCCCC1(C)OC(=O)C(=Cc2ccc(N(C)C)cc2)C(=O)O1 (configuration not stated) | 20 | . | . | . | . | .
O=C(OCC(=O)N1CCCCCC1)c1cccnc1Cl | . | . | . | . | . | .
CCOc1ccc(-n2c(N)c(-c3nc4ccccc4[nH]3)sc2=S)cc1 | . | 8.8 | . | . | . | .
O=C(Cn1nc(C(=O)O)c2ccccc2c1=O)Nc1cccc(S(=O)(=O)N2CCCCCC2)c1 | . | . | . | . | . | .
COC(=O)C1=C(C)N(c2ccc(C)c(C)c2)/C(=C/c2ccco2)C1=O | 18 | . | / | / | . | .
Cc1ccc2nc(C(O)C(O)c3nc4ccc(C)cc4[nH]3)[nH]c2c1 (configuration not stated) | . | . | 38.4 | . | . | .
CCc1ccc(C2C(C#N)=C(N)SC(N)=C2C#N)cc1 | . | . | 43 | . | . | .
Cc1cc(C)c2c(CCl)cc(=O)oc2c1 | . | . | . | . | 43.9 | .
